Experimental data from article PMC12749109 (Nature Communications, 2025).

What was measured:
DSS-induced colitis [1] = experiment: DSS-induced colitis with M871 or SNAP37889 ± cGAL29, overall; assay type: in vivo; conditions: mouse
In short: (§1)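 Male C57BL/6 mice (20 ± 2 g, 7–8 weeks) received 3% DSS with daily i.p. test peptide (3 μM). A GALR2 or GALR3 antagonist (10 nmol/mouse, in 10% DMSO/40% PEG 300/30% Tween-20/20% saline) was given 30 min before each peptide dose. Controls followed the standard DSS protocol.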

DSS-induced colitis [2] = experiment: DSS-induced colitis with M871 or SNAP37889 ± cGAL53, overall; assay type: in vivo; conditions: mouse, 3% DSS; antagonist 10 nmol/mouse + cGAL53 3 μM
In short: as §1

Caco2 cells = experiment: RT-qPCR cytokine expression, Caco2 cell inflammation model with GALR antagonists; assay type: cell-based, human; conditions: Caco-2 inflammation model, IL-1β + TNF-α

O=C1C(=Nc2cccc(C(F)(F)F)c2)c2ccccc2N1c1ccccc1 [SNAP37889]
effect of antagonist on therapeutic efficacy of cGAL29 (DSS-induced colitis [1]): exerted inhibitory effects on the therapeutic efficacy of cGAL29
effect of antagonist on ability of cGAL53 to alleviate colitis (DSS-induced colitis [2]): cGAL53 was still effective in treating colitis symptoms in mice
block of anti-inflammatory effect of cGAL53 by antagonist (Caco2 cells): not by SNAP37889
